Screening results deposited in PubChem by Johns Hopkins Ion Channel Center.
Kir21 block = inhibitors of mouse Kir2.1 inward-rectifier potassium channel; Inward rectifier potassium channel 2 (Mus musculus), P35561; HEK293-Kir2.1, FluxOR thallium flux fluorescence; hits give low values; B-score at 10 µM; 310,000 tested, 0.85% active; AID 1672, 2009;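 active = fluorescence ratio B-score at or below minus 3 SD of library scores, with starting-brightness B-score within 2 SD, cut at about -4.2 in these data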;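 also: channel flux triggered by added potassium and thallium sulfate stimulus; B-score of peak minus minimum fluorescence over baseline after thallium stimulus; more negative B-score means stronger Kir2.1 block with less thallium influx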
Target sequence (P35561 whole entry, looked up): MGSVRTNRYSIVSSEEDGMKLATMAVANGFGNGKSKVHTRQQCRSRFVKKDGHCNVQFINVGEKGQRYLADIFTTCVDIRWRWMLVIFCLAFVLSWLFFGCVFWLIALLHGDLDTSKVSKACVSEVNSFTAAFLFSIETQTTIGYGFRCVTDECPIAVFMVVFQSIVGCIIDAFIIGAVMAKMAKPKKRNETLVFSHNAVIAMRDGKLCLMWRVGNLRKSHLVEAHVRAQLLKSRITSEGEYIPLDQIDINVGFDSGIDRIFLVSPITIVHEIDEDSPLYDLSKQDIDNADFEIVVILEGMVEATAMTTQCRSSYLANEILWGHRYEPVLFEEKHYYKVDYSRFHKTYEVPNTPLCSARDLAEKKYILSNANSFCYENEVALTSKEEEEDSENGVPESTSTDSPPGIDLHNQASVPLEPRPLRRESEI
RGS4 inh = RGS4 inhibitors, primary screen, cell-based, HEK293 M3R inducible RGS4, calcium flux | 310,000 tested, 0.45% active | Regulator of G-protein signaling 4 (Homo sapiens), P49798 | Fluo-4 calcium flux; hits give high values; triggered by carbachol at its EC20 | B-score at 10 µM;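 active = B-score, a plate-corrected calcium signal, over three deviations above library mean, with baseline fluorescence within five deviations of library mean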;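 also: RGS4 expression induced by doxycycline in cells with stable M3 receptor; B-score is computed from the integrated fluorescence ratio over baseline after carbachol; higher B-score means a larger calcium signal and so more RGS4 inhibition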
MrgX1 antagonist = antagonists of human MrgX1 receptor, primary screen, HEK293 cells, Fluo-4 calcium flux. Mas-related G-protein coupled receptor member X1 (Homo sapiens), Q96LB2. BAM8-22 antagonism; hits give low values. B-score at 10 µM. 310,000 tested, 1.3% active. AID 588676, 2011;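 active = calcium-response B-score plate-corrected more than 3 library SD below zero, starting fluorescence within 5 deviations, no agonist response on first addition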;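 also: peak minus trough fluorescence over baseline after final BAM8-22 challenge near maximal dose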
Target sequence (Q96LB2 whole entry, looked up): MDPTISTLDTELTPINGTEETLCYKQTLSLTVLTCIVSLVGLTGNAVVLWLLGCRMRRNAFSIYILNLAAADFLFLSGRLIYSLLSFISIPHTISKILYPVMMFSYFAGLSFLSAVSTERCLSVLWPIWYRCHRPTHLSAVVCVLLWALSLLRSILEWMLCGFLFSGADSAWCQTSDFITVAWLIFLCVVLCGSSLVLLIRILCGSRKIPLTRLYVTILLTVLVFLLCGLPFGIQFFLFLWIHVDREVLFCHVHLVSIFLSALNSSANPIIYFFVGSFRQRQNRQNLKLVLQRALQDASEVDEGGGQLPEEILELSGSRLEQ
MrgX1 allo act = positive allosteric modulators of MrgX1, primary screen, HEK293 cells, Fluo-4 calcium flux. Mas-related G-protein coupled receptor member X1 (Homo sapiens), Q96LB2. FDSS; hits give high values. B-score at 10 µM. 310,000 tested, 0.63% active. AID 588675, 2011;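 active = plate-corrected calcium response at least 3 library SD above typical, normal starting fluorescence, not activating the receptor alone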;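 also: compound read alongside a low EC10 to EC30 dose of BAM8-22 agonist; peak minus trough fluorescence over baseline measured at the second addition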
MrgX1 ag = agonists of human MrgX1 receptor, primary screen, HEK293 cells, Fluo-4 calcium flux | Mas-related G-protein coupled receptor member X1 (Homo sapiens), Q96LB2 | Fluo-4 calcium fluorescence, agonist mode; hits give high values | B-score at 10 µM | 310,000 tested, 0.44% active | AID 588627, 2011;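 active = calcium response B-score plate-corrected fluorescence ratio at least 3 library SD, with starting fluorescence B-score inside 5 SD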
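Test system: Stable human MrgX1 HEK293 cell line | Schedule: Overnight plating before 1 h dye loading | Read-out basis: Baseline-normalised fluorescence change ratio, B-scored | Detection: Kinetic calcium dye fluorescence, Fluo-4 NW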
RGS4 pot = RGS4 potentiators or activators, primary screen, cell-based, HEK293 M3R inducible RGS4, calcium flux | B-score at 10 µM | carbachol calcium flux Fluo4; hits give low values | AID 463111, 2010 | 310,000 tested, 0.92% active;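 active = B-score of the integrated calcium signal more than 4 SD below the library mean, with starting fluorescence not abnormally high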;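 also: negative B-score means reduced calcium response which marks RGS4 activation or potentiation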
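Assay system: Inducible-RGS4 HEK293 cells carrying M3 receptor | Schedule: Compound preincubation 20 min at room temperature before agonist | Signal: Kinetic calcium fluorescence imaging with Fluo4-AM dye, 2 µM | Read-out basis: B score from integrated fluorescence ratio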
MrgX1 PAM conf = MrgX1 positive allosteric modulators, duplicate retest, confirmation, HEK293 cells, Fluo-4 calcium flux; shares compounds with MrgX1 allo act; Fluo-4 calcium fluorescence, FDSS; activation (ratio percentage), % at 10 µM; 1,200 tested, 13% active; AID 602413, 2012;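 active = ratio at least 3 SD above the weak peptide control, stable starting fluorescence, no direct agonism earlier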;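 also: compound followed by low BAM8-22 agonist challenge near EC20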
HEK293 Ca flux = nonspecific calcium signal in parental HEK293, confirmation, counter-screen for MrgX1 antagonist project, parental HEK293 cells, Fluo-4 calcium flux; AID 624111, 2012; Fluo-4 calcium fluorescence, FDSS; fluorescence ratio F(max-min)/F0 at 10 µM; 4,000 tested, 2% active; shares compounds with MrgX1 antagonist;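 active = duplicate-averaged calcium fluorescence ratio at least three times the standard deviation of buffer wells, a nonspecific response in parental cells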
HEK293 Ca counter = calcium response in parental HEK293 cells, primary screen, counter-screen for MrgX1 allosteric activator project, cell-based, Fluo-4 calcium flux, duplicate; shares compounds with MrgX1 antagonist; AID 624114, 2012; 4,000 tested, 0.4% active; Fluo-4 fluorescence ratio; hits give high values; fluorescence ratio F(max-min)/F0 at 10 µM;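 active = calcium fluorescence ratio, averaged over duplicates, at least 3 SD of the buffer-well ratio, meaning a nonspecific response in receptor-free cells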;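 also: untransfected parental HEK293 lacking MrgX1 used as counterscreen for MrgX1 allosteric activators; fluorescence change taken during the second addition on a kinetic imager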
HEK293 Ca cntr2 = calcium response in parental HEK293 cells, primary screen, counter-screen for MrgX1 agonist project, cell-based, Fluo-4 calcium flux, duplicate, agonist mode | 4,000 tested, 8.7% active | fluorescence ratio F(max-min)/F0 at 10 µM | Fluo-4 calcium fluorescence (FDSS); hits give high values | shares compounds with MrgX1 antagonist;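 active = calcium fluorescence ratio at least three times the spread of buffer wells, meaning a non-specific response in parental cells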
Numbers without * were called inactive; i = inactive; . = no result given. An excerpt weighted towards active compounds, which were near 4.1% of everything screened.

SMILES | Kir21 block | RGS4 inh | MrgX1 antagonist | MrgX1 allo act | MrgX1 ag | RGS4 pot | MrgX1 PAM conf | HEK293 Ca flux | HEK293 Ca counter | HEK293 Ca cntr2
OC(CNCCCN1CCCCC1)COc1ccccc1 (centres undefined) | -2.16 | i | i | i | i | i | . | . | . | .
C#Cc1ccc(CN2CCN(Cc3ccsc3)C(CCO)C2)cc1 (centres undefined) | -0.97 | i | i | i | i | i | . | . | . | .
COc1ccc(-c2cn[nH]c2-c2ccc(OC)cc2O)cc1 | -0.47 | i | i | 16.4* | i | i | 12.4%* | i | i | i
CC1(C)CC2CC(C)(CN2Cc2c(O)ccc3ccccc23)C1 (centres undefined) | -0.61 | i | i | 7.45* | i | i | i | i | i | 52.5*
Cn1c(CCNC(=O)c2ccccc2F)nnc1SCC(=O)Nc1ccccc1F | -0.44 | i | i | i | i | i | . | . | . | .
O=C1C(Cl)=C(NCCCO)C(=O)c2ccccc21 | 0.07 | i | i | i | i | i | . | . | . | .
O=C(CN1CCCCCCC1)N/N=C/c1ccc(F)cc1F | 0.41 | i | i | i | i | i | . | . | . | .
O=Cc1c(NCc2ccccc2)c2ccccc2[nH]c1=O | 0.03 | i | i | i | i | i | . | . | . | .
Cc1ccc(Oc2ccc(Cl)cc2N)cc1 | -0.59 | i | i | 6.85* | i | i | i | i | i | i
CC(NC(=O)c1cc2c(=O)n(C)c3ccccc3c2n1C)c1ccc2c(c1)OCCO2 (centres undefined) | 2.68 | i | i | i | i | i | . | . | . | .
C#CCNC(=O)C1=C[C@@H](c2ccc(Br)cc2)C[C@@H](OCc2ccc(CO)cc2)O1 | -0.36 | i | i | i | i | i | . | . | . | .
Brc1ccc(Nc2nc(-c3cccnc3)cs2)cc1 | 0.17 | i | i | i | i | i | . | . | . | .
O=C(c1cc2nc(-c3ccc(F)cc3)cc(C(F)(F)F)n2n1)N1CCCCC1c1cccnc1 (centres undefined) | 0.44 | i | i | 7.1* | i | i | i | i | i | i
Cc1cccc(-n2c(-c3ccc(Br)o3)n[nH]c2=S)c1 | 1.04 | i | i | i | i | i | . | . | . | .
COc1ccc(-c2[nH]ncc2-c2ccc(Cl)cc2)c(O)c1 | -1.66 | i | i | 6.71* | i | i | 26.6%* | i | i | i
NC(=O)CC(NC(=O)c1ccccc1)c1ccc(NCc2ccccn2)c([N+](=O)[O-])c1 (centres undefined) | -0.74 | i | i | i | i | i | . | . | . | .
CC(=O)c1c(C)nc(-c2ccc(Cl)cc2)nc1N | -0.98 | i | i | i | i | i | . | . | . | .
Cc1ccc(NC2=NC(c3ccccc3)n3c(nc(C)cc3=O)N2)c(C)c1 (centres undefined) | -0.05 | i | i | 122* | i | i | i | i | i | i
CC1CC(C)CN(C(=O)c2ccc(NC(=O)c3ccc(=O)[nH]c3)cc2)C1 (centres undefined) | 0.01 | i | i | i | i | i | . | . | . | .
C=CCn1c(SCC(=O)NC2CCCCC2)nc2ccccc2c1=O | -2.26 | i | i | i | i | i | . | . | . | .
COc1ccc(-c2cc(C(=O)Nc3ccccc3SC)no2)cc1OC | 0.17 | i | i | i | i | i | . | . | . | .
O=C(c1cccs1)N1CCC(c2ccccc2)C1 (centres undefined) | 0.82 | i | i | i | i | i | . | . | . | .
O=C(CN1CCN(CC(=O)Nc2ccccc2F)CC1)Nc1ccc2c(c1)OCCO2 | -1.07 | i | i | i | i | i | . | . | . | .
Fc1cccc2sc(Nc3nnc(-c4ccco4)o3)nc12 | 0.26 | i | i | 12* | i | i | i | i | i | i
O=C1NC(=Nc2cccnc2)S/C1=C/c1ccc(F)cc1 | 2.32 | i | i | i | i | i | . | . | . | .
SMILES | Kir21 block | RGS4 inh | MrgX1 antagonist | MrgX1 allo act | MrgX1 ag | RGS4 pot | MrgX1 PAM conf | HEK293 Ca flux | HEK293 Ca counter | HEK293 Ca cntr2
Cc1c(CCOC(=O)c2ccc([N+](=O)[O-])cc2)sc[n+]1CC(=O)c1ccccc1 | -1.35 | i | i | i | i | i | . | . | . | .
O=C(Nc1ccc(C(=O)NC2CCCCC2)cc1)c1cccnc1 | -0.32 | i | i | 10.2* | i | i | i | i | i | i
NC(=O)c1c(NC(=O)c2cccs2)sc2c1CCCCCC2 | 0.07 | i | i | 8.52* | i | i | i | i | i | i
N#CCC(=O)N/N=C/c1cn(Cc2cccc3ccccc23)c2ccccc12 | -1.02 | i | i | i | i | i | . | . | . | .
Cc1c(C(=O)c2ccccc2)oc2ccc3ccccc3c12 | -1.23 | i | i | 12.6* | i | i | i | i | 48.1* | i
Cc1nnc(SCC(=O)c2cc(C)n(-c3ccc4c(c3)OCO4)c2C)s1 | -2.64 | i | i | 16* | i | i | i | i | i | i
COCCN1C(=O)/C(=C/c2ccc(N3CCCC3)cc2C)SC1=S | -2.15 | i | i | 19.4* | i | i | i | 0.126* | i | 48*
COc1ccc(N2CCN(CC(O)COCc3ccccc3)CC2)cc1 (centres undefined) | -0.17 | i | i | 7.67* | i | i | i | i | i | i
CCOc1ccc(-c2[nH]ncc2-c2ccccc2)c(O)c1 | 0.55 | i | i | 12.8* | i | i | 17.5%* | i | i | i
